Measurements taken from ChEMBL document CHEMBL2321652, “Design and synthesis of HIV-1 protease inhibitors for a long-acting injectable drug application” (Bioorg Med Chem Lett, 2013).

Tests used:
[1] = Aqueous solubility of the compound in crystalline polymorphic form; type: physicochemical
[2] = Bioavailability in rat at 100 mg/mL formulated with 25 mg/mL of polysorbate 20 and 9 mg/mL of NaCl in water administered intramuscularly measured after 1 month; type: ADME, organism-based; conditions: in vivo, im
Outline: (§1)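 Nanosuspension depot given by a single intramuscular injection in rats. Blood is sampled at regular intervals over two months. Absolute bioavailability is assessed after 1 month of sampling as ((AUC_IM × dose_IV)/(AUC_IV × dose_IM)) × 100, relative to intravenous dosing.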

[3] = Drug metabolism in human liver microsomes at 1 uM after 15 mins; type: ADME, Microsome; conditions: read-out: Drug metabolism
Outline: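 Human liver microsome incubation at 37 °C for 15 min with compound at 1 µM; turnover expressed as percent of compound metabolized.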

[4] = Plasma clearance in rat at 2 mg/kg, iv; type: ADME, organism-based; set-up: dose 2 mg/kg, route intravenous
Outline: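 Single intravenous dose of 2 mg/kg in rats. The formulation is typically 1 mg/mL in PEG400/ethanol/saline (70/20/10). Clearance values are averages from two or three animals. High is >3 L/h/kg (>70% liver blood flow) and low is <1.3 L/h/kg (<30%).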

[5] = system: Human immunodeficiency virus 1; assay: Selectivity ratio of EC50 for Human immunodeficiency virus 1 3B clinical isolate harboring L10I/K20R/M36I/G48V/ I62V/A71V/V82A/I93L protease mutant to EC50 for wild type Human immunodeficiency virus 1 3B; type: functional
[6] = system: Human immunodeficiency virus 1; assay: Selectivity ratio of EC50 for Human immunodeficiency virus 1 3B clinical isolate harboring L10I/I13V/M46I/I50V/L63P/L76V protease mutant to EC50 for wild type Human immunodeficiency virus 1 3B; type: functional
[7] = system: Human immunodeficiency virus 1; assay: Selectivity ratio of EC50 for Human immunodeficiency virus 1 3B clinical isolate harboring L10I/M46I/I64V/I84V/L90M/I93L protease mutant to EC50 for wild type Human immunodeficiency virus 1 3B; type: functional
[8] = system: Human immunodeficiency virus 1; assay: Antiviral activity against Human immunodeficiency virus 1 3B clinical isolate harboring L10I/K20R/M36I/G48V/ I62V/A71V/V82A/I93L protease mutant infected in human MT4 cells assessed as inhibition of viral replication; type: functional, organism-based
Outline: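 Each assay run in quadruplicate. Values are averages of at least two independent experiments, typically three to four. Cytotoxicity (CC50) was measured in parallel in MT4 cells.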

[9] = system: Human immunodeficiency virus 1; assay: Antiviral activity against Human immunodeficiency virus 1 3B clinical isolate harboring L10I/I13V/M46I/I50V/L63P/L76V protease mutant infected in human MT4 cells assessed as inhibition of viral replication; type: functional, organism-based
Outline: (§2)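 Inhibition of replication in MT4 cells infected with protease-mutant HIV-1 clinical isolates, reported as EC50. Each assay run in quadruplicate. Values are averages of at least two independent experiments, typically three to four. Cytotoxicity (CC50) was measured in parallel in MT4 cells.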

[10] = Cytotoxicity against human MT4 cells; type: cell-based
[11] = system: Human immunodeficiency virus 1; assay: Antiviral activity against wild type Human immunodeficiency virus 1 3B infected in human MT4 cells assessed as inhibition of viral replication; type: functional, organism-based
Outline: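 EC50 values are averages of at least two independent experiments (typically three to four), each run in quadruplicate. For the serum-shifted line, the same antiviral assay includes 50% human serum, used as a functional measure of plasma protein binding.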

[12] = system: Human immunodeficiency virus 1; assay: Antiviral activity against wild type Human immunodeficiency virus 1 3B infected in human MT4 cells assessed as inhibition of viral replication in presence of 50% human serum
[13] = Bioavailability in rat at 50 mg/mL formulated with Vit-E TPGS in water administered intramuscularly measured after 1 month; type: ADME, organism-based; conditions: in vivo, im; outline: as §1
[14] = Bioavailability in rat at 50 mg/mL formulated with 12.5 mg/mL of poloxamer 338 and sucrose in water administered intramuscularly measured after 1 month; type: ADME, organism-based; conditions: in vivo, im; outline: as §1
[15] = system: Human immunodeficiency virus 1; assay: Antiviral activity against Human immunodeficiency virus 1 3B clinical isolate harboring L10I/M46I/I64V/I84V/L90M/I93L protease mutant infected in human MT4 cells assessed as inhibition of viral replication; type: functional, organism-based; outline: as §2

SMILES	solubility [1]	bioavailability at 1 month [2]	metabolised at 0.25 h, 1 µM [3]	clearance [4]	Ratio EC50 [5]	Ratio EC50 [6]	Ratio EC50 [7]	EC50 [8]	EC50 [9]	CC50 [10]	EC50 [11]	EC50 [12]	bioavailability at 1 month [13]	bioavailability at 1 month [14]	EC50 [15]
COC(=O)N[C@H](C(=O)N[C@@H](Cc1ccc(-c2ccc(OC)nc2)cc1)[C@@H](O)C[C@@H](Cc1ccccc1F)C(=O)N[C@H]1[C@H](C)CCC[C@H]1O)C(C)(C)C	< 100 µg/mL	> 100%	99%	90 mL/min/kg	<1	<1	<1	0.5 nM	0.3 nM	> 10000 nM	0.8 nM	2 nM			
COC(=O)N[C@H](C(=O)N[C@@H](Cc1ccc(-c2ccc(OC)nc2)cc1)[C@@H](O)C[C@@H](Cc1ccccc1F)C(=O)N[C@H]1c2ccsc2CC[C@H]1O)C(C)(C)C	< 100 µg/mL		91%	80 mL/min/kg	<1	<1	<1	0.4 nM	0.6 nM	> 10000 nM	1.1 nM	3.7 nM	100%	> 100%	0.9 nM
